Test results from ChEMBL document CHEMBL4219033, “Anticancer activity profiling of parthenolide analogs generated via P450-mediated chemoenzymatic synthesis” (2018).

Assays:
Assay type in all cases: functional
JeKo-1 [1] = assay: Cytotoxicity against human JeKo1 cells assessed as cell viability at 10 uM after 24 hrs by MTT assay relative to control; details: JeKo-1, 24 h, read-out: Activity
Method in brief: (§1)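 Suspension lines grown in α-MEM plus 10% FBS and penicillin-streptomycin, 37 °C, 5% CO2. Seeded at 30,000 cells/well in phenol-red-free α-MEM and rested 15 h. Exposed to 10 µM, or 2 µM in the lower-dose repeat, at 1% DMSO final for 24 h. 5 mg/ml MTT added directly for 3 h at 37 °C. Plates spun, formazan dissolved in DMSO, OD read at 550 nm. Viability relative to vehicle.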

PC-3 [2] = assay: Cytotoxicity against human PC3 cells assessed as cell viability at 10 uM after 24 hrs by MTT assay relative to control; details: PC-3, 24 h, read-out: Activity
Method in brief: (§2)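 Adherent lines in DMEM plus 10% FBS and penicillin-streptomycin, 37 °C, 5% CO2, lifted with Accutase. Seeded at 500–10,000 cells/well and rested 15 h. Compounds from 10 mM DMSO stocks dosed at 10 µM final, 1% DMSO final, n = 5, for 24 h. Medium then swapped for 1 mg/ml MTT in phenol-red-free medium for 3 h at 37 °C. Formazan dissolved in DMSO, OD read at 550 nm. Viability normalised to 1% DMSO vehicle control.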

SK-N-MC [3] = assay: Cytotoxicity against human SK-N-MC cells assessed as cell viability at 10 uM after 24 hrs by MTT assay relative to control; details: read-out: Activity; method in brief: as §2
JeKo-1 [4] = assay: Cytotoxicity against human JeKo1 cells assessed as cell viability after 24 hrs by MTT assay; details: JeKo-1, 24 h, read-out: LC50 (the source's name)
Method in brief: (§3)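 Suspension cells grown in α-MEM with 10% FBS and penicillin-streptomycin, seeded at 30,000 cells/well in phenol red-free medium and held 15 h before treatment. Compounds diluted from 10 mM DMSO stocks, final 1% DMSO, for 24 h. MTT (5 mg/ml stock) added directly for 3 h at 37 °C, then centrifugation, DMSO solubilization, OD 550 nm. LC50 from dose-response curves normalized to vehicle.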

A549 [5] = assay: Cytotoxicity against human A549 cells assessed as cell viability at 10 uM after 24 hrs by MTT assay relative to control; details: A549, 24 h, read-out: Activity; method in brief: as §2
Jurkat [6] = assay: Cytotoxicity against human Jurkat cells assessed as cell viability at 10 uM after 24 hrs by MTT assay relative to control; details: read-out: Activity; method in brief: as §1
HCT-116 [7] = assay: Cytotoxicity against human HCT116 cells assessed as cell viability at 10 uM after 24 hrs by MTT assay relative to control; details: HCT-116, 24 h, read-out: Activity; method in brief: as §2
HeLa [8] = assay: Cytotoxicity against human HeLa cells assessed as cell viability at 10 uM after 24 hrs by MTT assay relative to control; details: read-out: Activity; method in brief: as §2
Jurkat [9] = assay: Cytotoxicity against human Jurkat cells assessed as cell viability at 2 uM after 24 hrs by MTT assay relative to control; details: read-out: Activity; method in brief: as §1
MDA-MB-231 [10] = assay: Cytotoxicity against human MDA-MB-231 cells assessed as cell viability at 10 uM after 24 hrs by MTT assay relative to control; details: MDA-MB-231, 24 h, read-out: Activity; method in brief: as §2
JeKo-1 [11] = assay: Cytotoxicity against human JeKo1 cells assessed as cell viability at 2 uM after 24 hrs by MTT assay relative to control; details: JeKo-1, 24 h, read-out: Activity; method in brief: as §1
SJSA-1 [12] = assay: Cytotoxicity against human SJSA1 cells assessed as cell viability at 10 uM after 24 hrs by MTT assay relative to control; details: SJSA-1, 24 h, read-out: Activity; method in brief: as §2
SK-MEL-2 [13] = assay: Cytotoxicity against human SK-MEL-2 cells assessed as cell viability at 10 uM after 24 hrs by MTT assay relative to control; details: SK-MEL-2, 24 h, read-out: Activity; method in brief: as §2
HeLa [14] = assay: Cytotoxicity against human HeLa cells assessed as cell viability after 24 hrs by MTT assay; details: read-out: LC50 (the source's name)
Method in brief: (§4)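 Adherent cells grown in DMEM with 10% FBS and penicillin-streptomycin, dissociated with Accutase, seeded at 500–10,000 cells/well and held 15 h before treatment. Compounds diluted from 10 mM DMSO stocks, final 1% DMSO, for 24 h at 37 °C, 5% CO2. Medium replaced with 1 mg/ml MTT for 3 h, formazan dissolved in DMSO, OD 550 nm. LC50 from dose-response curves normalized to 1% DMSO vehicle.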

PC-3 [15] = assay: Cytotoxicity against human PC3 cells assessed as cell viability after 24 hrs by MTT assay; details: PC-3, 24 h, read-out: LC50 (the source's name); method in brief: as §4
MDA-MB-231 [16] = assay: Cytotoxicity against human MDA-MB-231 cells assessed as cell viability after 24 hrs by MTT assay; details: MDA-MB-231, 24 h, read-out: LC50 (the source's name); method in brief: as §4
SK-N-MC [17] = assay: Cytotoxicity against human SK-N-MC cells assessed as cell viability after 24 hrs by MTT assay; details: read-out: LC50 (the source's name); method in brief: as §4
HCT-116 [18] = assay: Cytotoxicity against human HCT116 cells assessed as cell viability after 24 hrs by MTT assay; details: HCT-116, 24 h, read-out: LC50 (the source's name); method in brief: as §4
SJSA-1 [19] = assay: Cytotoxicity against human SJSA1 cells assessed as cell viability after 24 hrs by MTT assay; details: SJSA-1, 24 h, read-out: LC50 (the source's name); method in brief: as §4
A549 [20] = assay: Cytotoxicity against human A549 cells assessed as cell viability after 24 hrs by MTT assay; details: A549, 24 h, read-out: LC50 (the source's name); method in brief: as §4
Jurkat [21] = assay: Cytotoxicity against human Jurkat cells assessed as cell viability after 24 hrs by MTT assay; details: read-out: LC50 (the source's name); method in brief: as §3
SK-MEL-2 [22] = assay: Cytotoxicity against human SK-MEL-2 cells assessed as cell viability after 24 hrs by MTT assay; details: SK-MEL-2, 24 h, read-out: LC50 (the source's name); method in brief: as §4

SMILES	viability at 10 µM (JeKo-1 [1]) [%]	viability at 10 µM (PC-3 [2]) [%]	viability at 10 µM (SK-N-MC [3]) [%]	CC50 (JeKo-1 [4]) [µM]	viability at 10 µM (A549 [5]) [%]	viability at 10 µM (Jurkat [6]) [%]	viability at 10 µM (HCT-116 [7]) [%]	viability at 10 µM (HeLa [8]) [%]	viability at 2 µM (Jurkat [9]) [%]	viability at 10 µM (MDA-MB-231 [10]) [%]	viability at 2 µM (JeKo-1 [11]) [%]	viability at 10 µM (SJSA-1 [12]) [%]	viability at 10 µM (SK-MEL-2 [13]) [%]	CC50 (HeLa [14]) [nM]	CC50 (PC-3 [15]) [µM]	CC50 (MDA-MB-231 [16]) [µM]	CC50 (SK-N-MC [17]) [µM]	CC50 (HCT-116 [18]) [µM]	CC50 (SJSA-1 [19]) [µM]	CC50 (Jurkat [21]) [nM]	also measured
C=C1C(=O)O[C@@H]2[C@H]3O[C@]3(C)CC/C=C(/COC(=O)Nc3ccc(F)cc3F)CC[C@@H]12	-2.1	89.8	95.6	6.7	70.6	0	33.2	89.7	86.2	88.5	78.3	100	84.5	–	–	–	–	–	–	–	–
C=C1C(=O)O[C@@H]2[C@H]3O[C@]3(C)CC/C=C(/C)[C@@H](OC(=O)c3ccc(C(F)(F)F)cc3C(F)(F)F)C[C@@H]12	5.7	6.4	11.5	–	33.7	0	20.8	10.7	83.2	19.2	105	26.5	61.4	2100	5.3	5.7	5.7	–	–	–	–
C=C1C(=O)O[C@@H]2[C@H]3O[C@]3(C)CC/C=C(/COC(=O)c3cc(C(F)(F)F)cc(C(F)(F)F)c3)CC[C@@H]12	4.8	3.7	3.2	1.7	29.6	5.7	15.5	3.9	70	8	64.3	23.1	28.6	1500	4.7	6.2	0.6	5.7	6.4	1900	CC50 (A549 [20]): 4.9 µM
C=C1C(=O)O[C@@H]2[C@H]3O[C@]3(C)CC/C=C(/COC(=O)Nc3ccc([N+](=O)[O-])cc3)CC[C@@H]12	-0.1	17.7	23.3	–	60	0	1.6	5.4	79	41.3	80	44.5	40.4	1700	5.7	–	–	7.8	–	–	–
C=C1C(=O)O[C@@H]2[C@H]3O[C@]3(C)CC/C=C(/C)[C@@H](OC(=O)c3cc(C(F)(F)F)cc(C(F)(F)F)c3)C[C@@H]12	4.1	2.2	3	1.2	82.5	5	54.4	32	53.1	3.6	73.3	88.2	14.8	–	3.1	3.8	4.7	–	–	1200	CC50 (SK-MEL-2 [22]): 2.6 µM
C=C1C(=O)O[C@@H]2C3O[C@]3(C)CC/C=C(\C)CC[C@@H]12 (stereo partly drawn)	47.5	82.6	30	10	85	70.3	104	35	100	67	100	100	95.8	9000	20.5	18.3	4.7	18	42.4	16900	CC50 (SK-MEL-2 [22]): 24.9 µM; CC50 (A549 [20]): 29.7 µM
C=C1C(=O)O[C@@H]2[C@H]3O[C@]3(C)CC/C=C(/C)[C@@H](OC(=O)Nc3cc(C(F)(F)F)cc(C(F)(F)F)c3)C[C@@H]12	-1	38.7	18.5	3.5	54.3	0	10.8	20.2	68.9	16.7	76.4	68.2	57	–	–	7.2	–	7.9	–	2800	–
C=C1C(=O)O[C@@H]2[C@H]3O[C@]3(C)CC/C=C(/COC(=O)c3ccc(C(F)(F)F)cc3C(F)(F)F)CC[C@@H]12	-2.2	4	18.7	–	45.1	0	15.1	11.3	89	20.7	80.9	17.8	62	2900	6.7	–	5.6	8.2	7.7	–	–
